Data on 1 compound can be found in ChEMBL document CHEMBL2057082, “Discovery of N-(4-methoxy-7-methylbenzo[d]thiazol-2-yl)isonicatinamide, ML293, as a novel, selective and brain penetrant positive allosteric modulator of the muscarinic 4 (M4) receptor” (Bioorg Med Chem Lett, 2012).

Calls of active or inactive are those of the source. The rule behind the calls is not given here.

Series [1] concerns the target T1, Muscarinic acetylcholine receptor M5 (Homo sapiens) (UniProt P08912).
T1 sequence (whole entry): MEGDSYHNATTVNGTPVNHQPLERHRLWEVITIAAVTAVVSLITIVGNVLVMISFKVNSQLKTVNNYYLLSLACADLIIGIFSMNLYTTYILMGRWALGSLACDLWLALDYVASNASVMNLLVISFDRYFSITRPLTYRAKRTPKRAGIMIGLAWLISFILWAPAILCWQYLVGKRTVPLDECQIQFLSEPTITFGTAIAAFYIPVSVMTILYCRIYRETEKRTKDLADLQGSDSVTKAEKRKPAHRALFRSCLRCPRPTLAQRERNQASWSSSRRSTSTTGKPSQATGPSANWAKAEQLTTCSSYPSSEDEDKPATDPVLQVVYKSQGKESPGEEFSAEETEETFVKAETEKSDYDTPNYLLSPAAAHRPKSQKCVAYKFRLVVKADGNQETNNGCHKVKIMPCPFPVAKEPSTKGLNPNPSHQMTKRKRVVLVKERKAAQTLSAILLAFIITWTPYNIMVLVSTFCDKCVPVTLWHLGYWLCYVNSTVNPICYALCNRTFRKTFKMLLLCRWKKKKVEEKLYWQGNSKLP
The series can be described thus: Activity at human M5 receptor expressed in CHO cells coexpressing Gqi5 assessed as effect on acetylcholine induced calcium mobilization up to 30 uM incubated for 144 secs prior to acetylcholine addition by Fluo-4-AM staining. The series is classed as functional, cell-based. Background: Calcium assays in cells follow changes in intracellular calcium, usually with a dye or a luminescent sensor.

Series [2] concerns the target Muscarinic acetylcholine receptor M3 (Homo sapiens) (UniProt P20309). The series can be described thus: Activity at human M3 receptor expressed in CHO cells coexpressing Gqi5 assessed as effect on acetylcholine induced calcium mobilization up to 30 uM incubated for 144 secs prior to acetylcholine addition by Fluo-4-AM staining. In kind it is functional, cell-based.

Series [3] deals with T2, Muscarinic acetylcholine receptor M2 (Homo sapiens) (UniProt P08172).
T2 sequence (whole entry): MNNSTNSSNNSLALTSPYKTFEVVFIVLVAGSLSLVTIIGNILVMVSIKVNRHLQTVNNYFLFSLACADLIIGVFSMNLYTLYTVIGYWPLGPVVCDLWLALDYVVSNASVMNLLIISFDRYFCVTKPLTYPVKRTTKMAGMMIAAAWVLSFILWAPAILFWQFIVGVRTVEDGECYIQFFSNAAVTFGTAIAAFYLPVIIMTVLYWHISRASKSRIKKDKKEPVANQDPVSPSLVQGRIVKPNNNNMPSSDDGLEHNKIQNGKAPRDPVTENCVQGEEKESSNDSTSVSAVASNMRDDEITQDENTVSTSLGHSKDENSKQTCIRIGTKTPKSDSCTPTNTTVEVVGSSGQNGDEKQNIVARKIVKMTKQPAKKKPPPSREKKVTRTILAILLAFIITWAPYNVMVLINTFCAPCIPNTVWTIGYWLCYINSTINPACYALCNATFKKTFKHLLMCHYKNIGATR
The experiment in a line: Activity at human M2 receptor expressed in CHO cells coexpressing Gqi5 assessed as effect on acetylcholine induced calcium mobilization up to 30 uM incubated for 144 secs prior to acetylcholine addition by Fluo-4-AM staining. The series is classed as functional, cell-based. In short, it runs like this: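 Off-target mode: CHO-K1 lines stably expressing hM1, hM3 or hM5 (wild-type) or hM2 cotransfected with Gqi5, plated 15,000 cells/well, grown overnight at 37 °C. Fluo-4 AM loading 45 min at 37 °C in HBSS/20 mM HEPES/2.5 mM probenecid. Compound (up to 30 µM, 0.3% DMSO final) added 144 s before ACh. Calcium read kinetically at 37 °C.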

The target in series [4] is T3, Muscarinic acetylcholine receptor M1 (Homo sapiens) (UniProt P11229).
T3 sequence (whole entry): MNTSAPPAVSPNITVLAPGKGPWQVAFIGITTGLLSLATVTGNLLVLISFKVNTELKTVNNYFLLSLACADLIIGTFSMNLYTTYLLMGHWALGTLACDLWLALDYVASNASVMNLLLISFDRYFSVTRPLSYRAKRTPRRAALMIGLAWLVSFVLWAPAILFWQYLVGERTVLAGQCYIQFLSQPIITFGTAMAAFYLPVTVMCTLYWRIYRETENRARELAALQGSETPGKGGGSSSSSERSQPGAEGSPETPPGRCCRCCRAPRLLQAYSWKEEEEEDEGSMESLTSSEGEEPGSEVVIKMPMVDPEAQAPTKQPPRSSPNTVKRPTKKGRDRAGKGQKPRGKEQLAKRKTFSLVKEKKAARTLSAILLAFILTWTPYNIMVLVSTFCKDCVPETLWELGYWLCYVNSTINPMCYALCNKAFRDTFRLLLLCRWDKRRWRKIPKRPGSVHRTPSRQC
The series can be described thus: Activity at human M1 receptor expressed in CHO-K1 cells coexpressing Gqi5 assessed as effect on acetylcholine induced calcium mobilization up to 30 uM incubated for 144 secs prior to acetylcholine addition by Fluo-4-AM staining. The series is classed as functional, cell-based.

Series [5] addresses T4, Muscarinic acetylcholine receptor M4 (Homo sapiens) (UniProt P08173).
T4 sequence (whole entry): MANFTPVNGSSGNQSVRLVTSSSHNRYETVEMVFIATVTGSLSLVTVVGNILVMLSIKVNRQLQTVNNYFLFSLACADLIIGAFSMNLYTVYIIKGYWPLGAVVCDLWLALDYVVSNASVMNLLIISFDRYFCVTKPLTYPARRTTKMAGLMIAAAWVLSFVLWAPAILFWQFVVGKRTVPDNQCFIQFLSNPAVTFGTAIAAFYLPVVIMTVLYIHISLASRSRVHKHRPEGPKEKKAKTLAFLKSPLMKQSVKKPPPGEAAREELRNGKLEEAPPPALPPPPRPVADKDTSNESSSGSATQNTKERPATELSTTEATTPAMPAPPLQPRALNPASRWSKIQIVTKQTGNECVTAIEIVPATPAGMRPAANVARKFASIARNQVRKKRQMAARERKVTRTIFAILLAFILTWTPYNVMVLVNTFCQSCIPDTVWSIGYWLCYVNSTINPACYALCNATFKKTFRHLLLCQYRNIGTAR
The series can be described thus: Positive allosteric modulation of human M4 receptor expressed in CHO-K1 cells coexpressing Gqi5 assessed as potentiation of acetylcholine-mediated calcium mobilization incubated for 144 secs prior to acetylcholine addition by Fluo-4-AM staining relative to acetylcholine. In kind it is functional, cell-based. In short, it runs like this:
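hM4-Gqi5 CHO-K1 cells, plated overnight, loaded with Fluo-4 AM (45 min, 37 °C). Compound (0.3% DMSO final) preincubated 144 s, then ACh EC20 added, and EC80 added 86 s later; 1 mM ACh wells for normalization. Calcium read at 37 °C, normalized to baseline and then to maximal ACh response. EC50 from four-parameter logistic fit; three independent determinations in triplicate.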

Series [6] deals with T5, Muscarinic acetylcholine receptor M4 (Homo sapiens, UniProt P08173).
T5 sequence (P08173 whole entry): T4 sequence (whole entry)
The series can be described thus: Positive allosteric modulation of human M4 receptor expressed in CHO-K1 cells coexpressing Gqi5 assessed as potentiation of acetylcholine-mediated calcium mobilization incubated for 144 secs prior to acetylcholine addition by Fluo-4-AM staining. In kind it is functional, cell-based. In short, it runs like this: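 hM4 stably cotransfected with chimeric Gqi5 in CHO-K1 cells. Cells plated overnight at 37 °C, loaded with Fluo-4 AM for 45 min at 37 °C in HBSS/20 mM HEPES/2.5 mM probenecid. Compound pretreated 144 s (0.3% DMSO final), then EC20 ACh, then EC80 ACh 86 s later; kinetic fluorescence at 37 °C.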

Series [7] in a line: Drug uptake in rat brain assessed per gram of tissue at 10 mg/kg, po administered as single dose measured at 1 hr. The series is classed as ADME, organism-based. Details: dose 10 mg/kg, route oral. Conditions: read-out: Drug uptake. In short, it runs like this: (§1)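 Rats got a single 10 mg/kg oral dose. At a single 1 h time point, brain (ng/g tissue), plasma and hepatic portal vein concentrations were measured, giving brain:plasma and portal vein:plasma ratios. The portal vein:plasma ratio was taken as an indicator of the extent of oxidative metabolism.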

Series [8] in a line: Drug uptake in rat hepatic portal vein at 10 mg/kg, po administered as single dose measured at 1 hr. In kind it is ADME, organism-based. Details: dose 10 mg/kg, route oral. The conditions noted are these: read-out: Drug uptake. In short, it runs like this:
as §1

The nature of series [9]: Plasma concentration in rat at 10 mg/kg, po administered as single dose measured at 1 hr. In kind it is ADME, organism-based. Details: dose 10 mg/kg, route oral. In short, it runs like this: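 Rats received a single 10 mg/kg oral dose. At 1 h, drug was measured in brain (ng/g), plasma and hepatic portal vein, and brain:plasma and HPV:plasma ratios were calculated.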

Series [10] in a line: Plasma clearance in rat at 1mg/kg, iv. The series is classed as ADME, organism-based.
Series [11] can be described thus: AUC in rat at 1 mg/kg, iv. In kind it is ADME, organism-based. The arrangement: dose 1 mg/kg, route intravenous. The conditions noted are these: plasma.
Series [12] is described as follows: Volume of distribution at steady state in rat at 1 mg/kg, iv. In kind it is ADME, organism-based. The arrangement: dose 1 mg/kg, route intravenous. The conditions noted are these: in vivo, read-out: Vdss.
Series [13] is described as follows: Mean residence time in rat at 1 mg/kg, iv. The series is classed as ADME, organism-based. The arrangement: dose 1 mg/kg, route intravenous. Conditions: in vivo.
A short description of series [14]: Half life in rat at 1 mg/kg, iv. In kind it is ADME, organism-based. The conditions noted are these: in vivo. The arrangement: dose 1 mg/kg, route intravenous.
In a further series the test system is Brain. The experiment in a line: Fraction unbound in rat brain homogenate. In kind it is ADME, tissue-based. In short, it runs like this:
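Binding was measured in rat brain homogenate and reported as % unbound fraction.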

In series [15] the test system is Plasma. The series can be described thus: Fraction unbound in human plasma. The series is classed as ADME, cell-free. In short, it runs like this:
(§2)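 Plasma protein binding was measured by equilibrium dialysis in human and rat plasma and reported as % unbound.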

Series [16] relates to Plasma. The experiment in a line: Fraction unbound in rat plasma. In kind it is ADME, cell-free. In short, it runs like this:
as §2

A short description of series [17]: Intrinsic clearance in rat liver microsomes. In kind it is ADME, Microsome. The conditions noted are these: read-out: CLH. In short, it runs like this: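 Intrinsic clearance was measured in human and rat hepatic microsomes to assess oxidative metabolism, with predicted hepatic clearance given in mL/min/kg.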
In general terms: Liver microsomes are vesicles of endoplasmic reticulum, rich in cytochrome P450 enzymes.

Muscarinic acetylcholine receptor M3 (Homo sapiens), sequence (P20309 whole entry, looked up): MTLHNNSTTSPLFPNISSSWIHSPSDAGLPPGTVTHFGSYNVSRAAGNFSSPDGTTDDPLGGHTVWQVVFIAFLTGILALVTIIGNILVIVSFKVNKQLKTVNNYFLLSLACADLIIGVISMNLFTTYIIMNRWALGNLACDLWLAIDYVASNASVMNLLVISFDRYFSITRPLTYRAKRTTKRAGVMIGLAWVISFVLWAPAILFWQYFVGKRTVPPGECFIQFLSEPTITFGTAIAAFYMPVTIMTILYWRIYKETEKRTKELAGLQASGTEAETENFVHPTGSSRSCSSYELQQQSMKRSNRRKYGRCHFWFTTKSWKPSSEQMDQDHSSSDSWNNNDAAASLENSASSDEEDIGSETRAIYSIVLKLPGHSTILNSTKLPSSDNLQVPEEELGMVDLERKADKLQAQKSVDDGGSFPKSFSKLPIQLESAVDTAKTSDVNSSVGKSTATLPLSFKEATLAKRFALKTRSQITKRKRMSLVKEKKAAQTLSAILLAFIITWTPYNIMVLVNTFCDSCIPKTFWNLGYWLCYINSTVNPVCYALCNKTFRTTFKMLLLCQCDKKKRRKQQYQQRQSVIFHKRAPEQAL

What is called EC50 is the concentration giving half of the maximal effect. Broadly, the clearance is the rate of elimination divided by the concentration. Low readings indicate a low capacity for elimination, high ones a high capacity for elimination. As usually defined, the AUC is concentration integrated over time. High values mean high exposure, low ones low exposure. As usually defined, the MRT is the average time that molecules of a dose stay in the body. For orientation: half-life means how long it takes for the measured level to halve. Read a high half-life as slow decline. Regarding `COc1ccc(C)c2sc(NC(=O)c3ccncc3)nc12`, the outcome in series [1], in series [2], in series [3] and in [4] was inactive. The %max in series [5] amounted to 65.2%. Further, the EC50 in series [6] was 1290 nM. In addition, the concentration at 1 h is 3090 ng/g in series [7], 3070 ng/mL in series [8] and 3740 ng/mL in series [9]. Also, in [10], the clearance was determined as 11.5 mL/min/kg. Also, the AUC in series [11] came to 1440 ng·h/mL. Also, the Vd in series [12] worked out at 0.97 L/kg. In series [13], this compound gave a mean residence time (MRT) of 1.42 h. In addition, the half-life in [14] is 0.95 h. Further, the Fu with Brain was found to be 0.9%; in the series on Plasma [15] it was 1%; in the series on Plasma [16], 3.2%. Also, the CLint scaled in [17] was 48.5 mL/min/kg.
